Results published in ChEMBL document CHEMBL1142150, “Inhibitors of nonhousekeeping functions of the apicoplast defy delayed death in Plasmodium falciparum” (Antimicrob Agents Chemother, 2007).
Values after ≈ are worked out from the molar mass of the structure shown. Active and inactive are the calls of the source. The rule behind the calls is not given here.

How the values were obtained:
Plasmodium falciparum [1] = experiment: Reduced apicoplast DNA/nuclear DNA ratio in Plasmodium falciparum FCK2 at 25 uM after 72 hrs by competitive PCR; format: functional, organism-based
Plasmodium falciparum [2] = experiment: Inhibition of Plasmodium falciparum FCK2 growth as [3H]hypoxanthine uptake after 48 hrs; format: functional, organism-based
In short: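 Ring-synchronized FCK2 in human O+ erythrocytes, 2 to 3% hematocrit, 1 to 2% initial parasitemia. Cultured 48 h with [3H]hypoxanthine and a range of inhibitor concentrations, inhibitor refreshed in new medium every 24 h, in duplicate. Cells harvested onto glass fibre filters for scintillation counting. IC50/MIC90 from nonlinear fit of parasitemia relative to untreated (100%) against log concentration.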

Plasmodium falciparum [3] = experiment: Inhibition of Plasmodium falciparum FCK2 growth as [3H]hypoxanthine uptake after 96 hrs; format: functional, organism-based
In short: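 Ring-synchronized FCK2 at 2 to 3% hematocrit, 1 to 2% initial parasitemia, exposed to a range of inhibitor concentrations for the first 48 h only, in duplicate. [3H]hypoxanthine then added for a further 48 h, followed by harvest and scintillation counting. IC50/MIC90 from nonlinear fit of parasitemia relative to untreated (100%) against log concentration.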

Plasmodium falciparum [4] = experiment: Decrease in Plasmodium falciparum FCK2 in erythrocytes at 50 uM after 84 hrs; format: functional, organism-based
In short: (§1)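 Ring-stage synchronized FCK2 in human O+ erythrocytes at 10% hematocrit and 3% starting parasitemia, with medium changed every 24 h. Inhibitor was present either throughout (96 h) or for the first 48 h only, in triplicate. Giemsa thin smears were read every 12 h, counting at least 10 fields of about 200 cells. Parasitemia is infected RBC over total RBC; parasites lacking an intact membrane or stained cytoplasm were scored dead.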

Plasmodium falciparum [5] = experiment: Reduction in Plasmodium falciparum FCK2 in human blood cell culture after 96 hrs; format: functional; design: scale not given: the % may be the effect or the level left
In short: (§2)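 Ring-stage synchronized FCK2 (2–3% hematocrit, 1–2% parasitemia) was treated with an inhibitor dilution series for the first 48 h only, in duplicate. [3H]hypoxanthine was then added for a further 48 h (96 h total) before filter harvest and scintillation counting. Percent parasitemia was set relative to untreated controls, and IC50/MIC90 were fitted by nonlinear regression against log concentration.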

Plasmodium falciparum [6] = experiment: Reduction in Plasmodium falciparum FCK2 in human erythrocyte culture after 48 hrs; format: functional, organism-based
In short: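 FCK2 synchronized with sorbitol, at ring stage, in O+ erythrocytes (2–3% hematocrit, 1–2% parasitemia). Cells were exposed to an inhibitor dilution series with [3H]hypoxanthine for 48 h, with fresh inhibitor every 24 h, in duplicate. Harvested onto glass-fiber filters for scintillation counting. Parasitemia was taken relative to untreated (100%), and IC50/MIC90 were fitted by nonlinear regression against log concentration.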

Plasmodium falciparum [7] = experiment: Reduced apicoplast DNA/nuclear DNA ratio in Plasmodium falciparum FCK2 at 100 nM after 72 hrs by competitive PCR; format: functional, organism-based
Plasmodium falciparum [8] = experiment: Reduced apicoplast genome copy number in Plasmodium falciparum FCK2 after 96 hrs; format: functional
Plasmodium falciparum [9] = experiment: Reduced apicoplast DNA/nuclear DNA ratio in Plasmodium falciparum FCK2 at 10 uM after 72 hrs by competitive PCR; format: functional
Plasmodium falciparum [10] = experiment: Inhibition of fatty acid biosynthesis in Plasmodium falciparum FCK2 as [1,2-14C]acetate uptake during first asexual cycle at 10 uM after 24 hrs; format: functional, organism-based
Plasmodium falciparum [11] = experiment: Decrease in Plasmodium falciparum FCK2 in erythrocytes at 5 uM after 84 hrs; format: functional, organism-based; in short: as §1
Plasmodium falciparum [12] = experiment: Reduced apicoplast genome copy number in Plasmodium falciparum FCK2 after 48 hrs; format: functional
Plasmodium falciparum [13] = experiment: Reduced apicoplast DNA/nuclear DNA ratio in Plasmodium falciparum FCK2 at 500 uM after 72 hrs by competitive PCR; format: functional, organism-based
Plasmodium falciparum [14] = experiment: Inhibition of Plasmodium falciparum FCK2 second cycle growth in erythrocytes at 48 hrs; format: functional, organism-based; in short: as §2
Plasmodium falciparum [15] = experiment: Reduced apicoplast DNA/nuclear DNA ratio in Plasmodium falciparum FCK2 at 1 mM after 72 hrs by competitive PCR; format: functional, organism-based
In short: (§3)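 FCK2 cultures were treated for 72 h, then saponin-lysed, and genomic DNA was kit-purified. Competitive PCR for eftu (apicoplast) and fabI (nuclear) used deletion-mutant plasmid standards diluted in calf thymus DNA, run for 25 cycles at 95/50/72°C. Products were quantified by ethidium-stained gel densitometry, and copy number was taken at equal band intensity. Groups were compared by two-tailed Student t test.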

Plasmodium falciparum [16] = experiment: Reduced apicoplast DNA/nuclear DNA ratio in Plasmodium falciparum FCK2 at 100 uM after 72 hrs by competitive PCR; format: functional; in short: as §3
Plasmodium falciparum [17] = experiment: Inhibition of fatty acid biosynthesis in Plasmodium falciparum FCK2 as decreased [1,2-14C]acetate uptake at 10 uM after 2 hrs; format: functional, organism-based

Compound | IC50 (Plasmodium falciparum [2]) | MIC90 (Plasmodium falciparum [2]) | IC50 (Plasmodium falciparum [3]) | MIC90 (Plasmodium falciparum [3]) | further results
Oc1ccc(Cl)cc1Oc1ccc(Cl)c2cccnc12 |  |  |  |  | Activity (Plasmodium falciparum [1]): inactive
O=C(O)c1cc(Oc2ccc(C(F)(F)F)cc2Cl)ccc1[N+](=O)[O-] [ACIFLUORFEN] | 525 µM | 871 µM (≈ 315 µg/mL) | 457 µM | 692 µM (≈ 250 µg/mL) | 
C/C=C/C/C=C/CCC(=O)[C@H]1O[C@H]1C(N)=O [CERULENIN] | 15.1 µM | 64.9 µM (≈ 14.5 µg/mL) | 16.9 µM | 52.3 µM (≈ 11.7 µg/mL) | 
O=C(N[C@H](CO)[C@H](O)c1ccc([N+](=O)[O-])cc1)C(Cl)Cl [CHLORAMPHENICOL] | 417 µM | 1020 µM (≈ 331 µg/mL) | 11.2 µM | 190 µM (≈ 61.6 µg/mL) | Activity (Plasmodium falciparum [4]): inactive; Activity (Plasmodium falciparum [5]): 10%; Activity (Plasmodium falciparum [6]): inactive
CCN(CC)CCCC(C)Nc1ccnc2cc(Cl)ccc12 (stereo unspecified) [CHLOROQUINE] |  | 0.011 µM (≈ 0.00352 µg/mL) |  | 0.011 µM (≈ 0.00352 µg/mL) | Activity (Plasmodium falciparum [7]): inactive
CCC[C@@H]1C[C@@H](C(=O)N[C@@H]([C@H]2O[C@H](SC)[C@H](O)[C@@H](O)[C@H]2O)[C@H](C)Cl)N(C)C1 [CLINDAMYCIN] | 288 µM | 537 µM (≈ 228 µg/mL) | 0.0013 µM | 6 µM (≈ 2.55 µg/mL) | Activity (Plasmodium falciparum [8]): 0.42; Activity (Plasmodium falciparum [9]): 0.4; Activity (Plasmodium falciparum [10]): inactive; Activity (Plasmodium falciparum [11]): inactive; Activity (Plasmodium falciparum [5]): 10%; Activity (Plasmodium falciparum [6]): inactive; Activity (Plasmodium falciparum [12]): 0.65
C[C@@H]1C[C@@H]([C@H](O)CC2CC(=O)NC(=O)C2)C(=O)[C@@H](C)C1 [CYCLOHEXIMIDE] | 0.15 µM | 0.73 µM (≈ 0.205 µg/mL) | 0.1 µM | 0.48 µM (≈ 0.135 µg/mL) | Activity (Plasmodium falciparum [7]): inactive
CC(Oc1ccc(Oc2ccc(C(F)(F)F)cn2)cc1)C(=O)O (stereo unspecified) [FLUAZIFOP] | 1550 µM | 6920 µM (≈ 2260 µg/mL) | 1480 µM | 5750 µM (≈ 1880 µg/mL) | 
CC(Oc1ccc(Oc2ncc(C(F)(F)F)cc2Cl)cc1)C(=O)O (stereo unspecified) [HALOXYFOP] | 107 µM | 346 µM (≈ 125 µg/mL) | 97.7 µM | 346 µM (≈ 125 µg/mL) | Activity (Plasmodium falciparum [13]): inactive
CC(Oc1ccc(Oc2cnc3cc(Cl)ccc3n2)cc1)C(=O)O (stereo unspecified) [QUIZALOFOP] | 575 µM | 3090 µM (≈ 1070 µg/mL) | 676 µM | 1950 µM (≈ 672 µg/mL) | 
C[C@@H]1C[C@H]2O[C@@H]2/C=C\C=C\C(=O)Cc2c(Cl)c(O)cc(O)c2C(=O)O1 [RADICICOL] | 7.2 µM | 46.8 µM (≈ 17.1 µg/mL) | 5.6 µM | 60.2 µM (≈ 22 µg/mL) | 
CO[C@H]1/C=C/O[C@@]2(C)Oc3c(C)c(O)c4c(O)c(c(/C=N/N5CCN(C)CC5)c(O)c4c3C2=O)NC(=O)/C(C)=C\C=C\[C@H](C)[C@H](O)[C@@H](C)[C@@H](O)[C@@H](C)[C@H](OC(C)=O)[C@@H]1C [RIFAMPIN] | 4.2 µM | 110 µM (≈ 90.2 µg/mL) | 0.19 µM | 2 µM (≈ 1.65 µg/mL) | Activity (Plasmodium falciparum [11]): Active; Activity (Plasmodium falciparum [14]): Active; Activity (Plasmodium falciparum [5]): 10%; Activity (Plasmodium falciparum [6]): inactive
CC(=O)CC(=O)CCC(=O)O [SUCCINYLACETONE] | 17800 µM | 58900 µM (≈ 9310 µg/mL) | 17400 µM | 51300 µM (≈ 8110 µg/mL) | Activity (Plasmodium falciparum [15]): inactive
CN(C)[C@@H]1C(O)=C(C(N)=O)C(=O)[C@@]2(O)C(O)=C3C(=O)c4c(O)cccc4[C@@](C)(O)[C@H]3C[C@@H]12 [TETRACYCLINE] | 135 µM | 562 µM (≈ 250 µg/mL) | 2.19 µM | 26.9 µM (≈ 12 µg/mL) | Activity (Plasmodium falciparum [16]): 0.1; Activity (Plasmodium falciparum [4]): Active; Activity (Plasmodium falciparum [14]): Active; Activity (Plasmodium falciparum [5]): 10%; Activity (Plasmodium falciparum [6]): inactive
Oc1cc(Cl)ccc1Oc1ccc(Cl)cc1Cl [TRICLOSAN] | 1.1 µM | 15.8 µM (≈ 4.57 µg/mL) | 1.2 µM | 10.2 µM (≈ 2.95 µg/mL) | Activity (Plasmodium falciparum [8]): inactive; Activity (Plasmodium falciparum [17]): Active; Activity (Plasmodium falciparum [12]): inactive
